Experimental findings from ChEMBL document CHEMBL1134399 (J Med Chem, 2001) are described below.

Where a SMILES comes first, the peptide text is derived from it. Bridges are numbered along the chain shown (N, C = ends). [ ]: non-standard residue; d: D form. Phe(4-CF3) = N[C@@H](Cc1ccc(C(F)(F)F)cc1)C(=O)O; 2Nal = N[C@@H](Cc1ccc2ccccc2c1)C(=O)O; 3Pal = N[C@@H](Cc1cccnc1)C(=O)O; NMeK = CN[C@@H](CCCCN)C(=O)O

One experiment has as its target Somatostatin receptor. Briefly: Antagonism of in vitro SRIF inhibition of GH release from rat pituitary cells in culture. The conditions noted are these: pituitary gland cell. The format is functional, cell-based. An outline of the steps: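 Dispersed anterior pituitary cells from adult male rats, cultured 4–5 days at 37 °C. Six doses per plate, triplicate wells. GH measured by double antibody RIA. Antagonist IC50 versus SRIF is the mean ± SEM of n dose-response curves.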

Experiment [1] concerns the target Somatostatin receptor type 3 (Homo sapiens, UniProt P32745). Briefly: Ability to displace [125 I]labelled Tyr11-somatostatin from human hsst-3 receptor expressed on CHO cells. The class given is cell-based. The procedure, abridged: (§1)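 Membranes from stably transfected CHO-K1 clones, prepared in ice-cold 50 mM Tris-HCl and resuspended in 10 mM Tris-HCl. Stopped by filtration through PEI-soaked GF/C filters. Nonspecific binding taken with 1.0 μM SRIF. Ki ± SEM from concentration-dependent displacement.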

Experiment [2] addresses Somatostatin receptor type 4 (Homo sapiens, UniProt P31391). As to the kind of experiment: Ability to displace [125 I]labelled Tyr11-somatostatin from human hsst-4 receptor expressed on CHO cells. The class given is cell-based. An outline of the steps:
as §1

The target in experiment [3] is Somatostatin receptor type 5 (Homo sapiens, UniProt P35346). As to the kind of experiment: Ability to displace [125 I]labelled Tyr11-somatostatin from human hsst-5 receptor expressed on CHO cells. The format is cell-based. An outline of the steps: as §1
Experiment [4] has as its target Somatostatin receptor type 2 (Homo sapiens, UniProt P30874). Briefly: Ability to displace [125 I]labelled Tyr11-somatostatin from human hsst-2 receptor expressed on CHO cells. The class given is cell-based.
Experiment [5] concerns the target Somatostatin receptor type 1 (Homo sapiens, UniProt P30872). Briefly: Ability to displace [125 I]labelled Tyr11-somatostatin from human hsst-1 receptor expressed on CHO cells. The format is cell-based. An outline of the steps:
as §1

Chain of Somatostatin receptor type 4 (P31391 whole entry): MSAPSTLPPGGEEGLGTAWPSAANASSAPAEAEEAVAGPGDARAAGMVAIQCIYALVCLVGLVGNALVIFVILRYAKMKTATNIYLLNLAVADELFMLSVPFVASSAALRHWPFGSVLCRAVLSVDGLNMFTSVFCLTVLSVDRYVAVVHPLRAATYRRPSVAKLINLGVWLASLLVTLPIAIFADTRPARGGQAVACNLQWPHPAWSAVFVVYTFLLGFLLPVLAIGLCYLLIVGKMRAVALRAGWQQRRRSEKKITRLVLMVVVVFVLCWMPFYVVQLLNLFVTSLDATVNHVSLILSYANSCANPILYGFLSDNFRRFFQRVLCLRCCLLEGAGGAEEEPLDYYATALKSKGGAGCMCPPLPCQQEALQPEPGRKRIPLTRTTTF
Chain of Somatostatin receptor type 3 (P32745 whole entry): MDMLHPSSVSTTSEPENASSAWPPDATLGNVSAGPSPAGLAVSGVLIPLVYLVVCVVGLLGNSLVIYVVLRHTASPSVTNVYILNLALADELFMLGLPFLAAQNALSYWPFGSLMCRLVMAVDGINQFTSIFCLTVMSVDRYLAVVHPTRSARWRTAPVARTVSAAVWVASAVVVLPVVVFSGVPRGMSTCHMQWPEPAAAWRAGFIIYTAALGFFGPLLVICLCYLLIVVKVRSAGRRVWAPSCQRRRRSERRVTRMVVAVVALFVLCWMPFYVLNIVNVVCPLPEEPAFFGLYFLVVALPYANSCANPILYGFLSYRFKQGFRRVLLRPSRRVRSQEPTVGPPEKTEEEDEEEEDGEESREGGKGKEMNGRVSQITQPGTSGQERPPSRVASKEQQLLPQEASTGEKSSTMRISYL
Chain of Somatostatin receptor type 2 (P30874 whole entry): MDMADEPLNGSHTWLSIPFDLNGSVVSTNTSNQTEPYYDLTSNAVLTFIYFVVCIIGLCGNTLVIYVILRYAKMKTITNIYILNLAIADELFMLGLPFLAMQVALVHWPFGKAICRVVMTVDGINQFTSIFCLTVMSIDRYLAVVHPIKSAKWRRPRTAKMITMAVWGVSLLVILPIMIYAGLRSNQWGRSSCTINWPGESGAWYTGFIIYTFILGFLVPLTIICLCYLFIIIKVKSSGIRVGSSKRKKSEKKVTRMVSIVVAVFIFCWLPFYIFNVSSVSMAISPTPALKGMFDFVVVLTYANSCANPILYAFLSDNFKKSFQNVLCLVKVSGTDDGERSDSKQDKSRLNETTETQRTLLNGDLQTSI
Chain of Somatostatin receptor type 1 (P30872 whole entry): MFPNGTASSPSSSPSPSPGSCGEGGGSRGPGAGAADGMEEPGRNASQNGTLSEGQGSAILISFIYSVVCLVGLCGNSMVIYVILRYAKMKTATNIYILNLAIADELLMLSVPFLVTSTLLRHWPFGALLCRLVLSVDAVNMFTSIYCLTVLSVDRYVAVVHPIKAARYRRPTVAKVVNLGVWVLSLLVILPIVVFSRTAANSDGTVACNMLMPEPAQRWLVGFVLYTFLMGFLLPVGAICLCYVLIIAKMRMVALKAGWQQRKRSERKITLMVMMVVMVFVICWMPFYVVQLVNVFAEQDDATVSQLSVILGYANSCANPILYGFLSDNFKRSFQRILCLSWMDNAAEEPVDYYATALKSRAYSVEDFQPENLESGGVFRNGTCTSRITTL
Chain of Somatostatin receptor type 5 (P35346 whole entry): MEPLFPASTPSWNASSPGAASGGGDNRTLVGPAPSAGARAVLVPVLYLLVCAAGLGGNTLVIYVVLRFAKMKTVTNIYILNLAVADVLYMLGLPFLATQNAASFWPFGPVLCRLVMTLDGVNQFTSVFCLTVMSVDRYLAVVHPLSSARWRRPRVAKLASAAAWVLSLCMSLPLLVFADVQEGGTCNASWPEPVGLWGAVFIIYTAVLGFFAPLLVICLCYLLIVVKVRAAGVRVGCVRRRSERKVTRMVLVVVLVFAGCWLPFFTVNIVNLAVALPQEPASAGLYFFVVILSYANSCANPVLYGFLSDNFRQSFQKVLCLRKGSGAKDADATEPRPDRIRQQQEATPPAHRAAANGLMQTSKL

Take `CN[C@@H](Cc1ccc(Cl)cc1)C(=O)N[C@H]1CSSC[C@H](C(=O)N[C@@H](Cc2ccc3ccccc3c2)C(N)=O)NC(=O)[C@@H]([C@H](C)O)NC(=O)[C@H](CCCCN)NC(=O)[C@@H](Cc2c[nH]c3ccccc23)NC(=O)[C@H](Cc2cccnc2)NC1=O`: at Somatostatin receptor, the IC50 stood at 0.0078 µM.
Still for that read-out and setting: in the case of `C[C@H](O)[C@H]1NC(=O)[C@H](CCCCN)N(C)C(=O)[C@@H](Cc2c[nH]c3ccccc23)N(C)C(=O)[C@H](Cc2cccnc2)NC(=O)[C@@H](NC(=O)[C@@H](N)Cc2ccc(Cl)cc2)CSSC[C@H](C(=O)N[C@@H](Cc2ccc3ccccc3c2)C(N)=O)NC1=O` it was 0.0025 µM.
Take `C[C@@H](O)[C@@H]1NC(=O)[C@H](CCN)NC(=O)[C@@H](Cc2c[nH]c3ccccc23)NC(=O)[C@H](Cc2cccnc2)NC(=O)[C@H](NC(=O)[C@@H](N)Cc2ccc(Cl)cc2)CSSC[C@@H](C(=O)N[C@@H](Cc2ccc3ccccc3c2)C(N)=O)NC1=O`: the Ki in experiment [1] (cho) is 0.0236 µM; in experiment [2] (cho), over 1 µM; in experiment [3], over 1 µM; in experiment [4] (cho) it was 0.317 µM; in experiment [5] (cho) it was over 1 µM.
Consider `C[C@@H](O)[C@@H]1NC(=O)[C@H](CCCCN)N(C)C(=O)[C@@H](Cc2c[nH]c3ccccc23)NC(=O)[C@H](Cc2cccnc2)NC(=O)[C@H](NC(=O)[C@@H](N)Cc2ccc(C(F)(F)F)cc2)CSSC[C@@H](C(=O)N[C@@H](Cc2ccc3ccccc3c2)C(N)=O)NC1=O` (H-[Phe(4-CF3)][dC][3Pal][dW][NMeK]TC[2Nal]-NH2; disulfide 2-7), for which the Ki in experiment [1] was 0.0402 µM; in experiment [2], 1.25 µM; in experiment [4], 0.0113 µM; in experiment [5] it was over 1 µM.

What is called IC50 is the point on the concentration scale where inhibition reaches its midpoint. Lower therefore signals inhibition by little substance. Broadly, the Ki is a dissociation constant, usually derived from enzyme kinetics or from competition with a known ligand. Read a high Ki as lower affinity.
